Publication PMC3581696 (The Journal of General Physiology, 2013)
Changes are numbered by the printed parent chain. Values joined by “and” are separate entries in the source; they are usually repeats but may differ in a detail not shown here. Identical values can stand only once.

Experiments:
[1] = Solubility limit in recording / aqueous solutions; assay type: physicochemical; details: recording solutions, aqueous buffer
mEAG1 channel = target: T1, mEAG1 channel (Mus musculus, UniProt Q60603); assay: Inside-out patch-clamp of wild-type mEAG1 channels expressed in Xenopus oocytes; assay type: cell-based
T1 sequence (Q60603 1-989): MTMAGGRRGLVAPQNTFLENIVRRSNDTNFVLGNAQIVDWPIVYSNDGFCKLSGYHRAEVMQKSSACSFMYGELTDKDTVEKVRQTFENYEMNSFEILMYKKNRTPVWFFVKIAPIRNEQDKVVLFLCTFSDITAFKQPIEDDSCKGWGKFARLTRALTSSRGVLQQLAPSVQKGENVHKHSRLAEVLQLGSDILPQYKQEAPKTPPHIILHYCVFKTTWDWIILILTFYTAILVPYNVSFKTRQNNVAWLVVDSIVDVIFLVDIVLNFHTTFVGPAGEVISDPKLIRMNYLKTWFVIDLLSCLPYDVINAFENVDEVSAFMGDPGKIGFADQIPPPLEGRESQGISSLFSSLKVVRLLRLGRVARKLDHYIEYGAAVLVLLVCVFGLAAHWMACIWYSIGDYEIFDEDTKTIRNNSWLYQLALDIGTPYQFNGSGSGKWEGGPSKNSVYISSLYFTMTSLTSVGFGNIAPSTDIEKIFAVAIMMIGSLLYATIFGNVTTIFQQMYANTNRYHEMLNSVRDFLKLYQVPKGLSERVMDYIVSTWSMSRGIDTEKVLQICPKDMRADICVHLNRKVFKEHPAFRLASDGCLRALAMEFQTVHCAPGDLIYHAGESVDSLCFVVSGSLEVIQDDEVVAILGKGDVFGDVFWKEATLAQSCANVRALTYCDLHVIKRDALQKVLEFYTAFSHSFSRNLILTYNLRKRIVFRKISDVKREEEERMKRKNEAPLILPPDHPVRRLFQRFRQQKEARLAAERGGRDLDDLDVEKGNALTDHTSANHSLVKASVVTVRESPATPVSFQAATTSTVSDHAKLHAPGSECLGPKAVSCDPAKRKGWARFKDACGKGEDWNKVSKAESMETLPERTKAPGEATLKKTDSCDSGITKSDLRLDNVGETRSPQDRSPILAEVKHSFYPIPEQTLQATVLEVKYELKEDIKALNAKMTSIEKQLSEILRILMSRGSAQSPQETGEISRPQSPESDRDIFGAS

[2] = target: T2, purified C-linker/CNBHD of mEAG1 channels (Mus musculus, UniProt Q60603); assay: Tryptophan-to-flavonoid FRET binding assay; details: 100 µM flavonoid; 4 µM protein
T2 sequence (Q60603 505-702): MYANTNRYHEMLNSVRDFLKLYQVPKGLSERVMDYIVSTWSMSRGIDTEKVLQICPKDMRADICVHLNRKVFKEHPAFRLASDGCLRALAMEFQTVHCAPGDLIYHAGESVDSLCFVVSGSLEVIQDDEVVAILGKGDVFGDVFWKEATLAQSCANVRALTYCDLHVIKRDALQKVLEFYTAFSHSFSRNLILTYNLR

mEAG1 Y699A channels = target: T3, mEAG1 Y699A channels (Mus musculus, UniProt Q60603, Y699A); assay: Inside-out patch-clamp of intrinsic ligand mutant channels; assay type: cell-based
T3 sequence (Q60603 1-989 Y699A): T1 sequence (Q60603 1-989) with Y699A
Method in brief: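 mEAG1 mutant cRNA was injected into defolliculated Xenopus oocytes, and the vitelline membrane was removed. Inside-out patches were bathed in symmetric 130 mM KCl, 10 mM HEPES, 0.2 mM EDTA, pH 7.2, holding at −100 mV. Steps of 0.1 s from −140 to +50 mV (10-mV increments) were followed by −120 mV tails, without or with 30 µM flavonoid. Peak tails were normalized and Boltzmann-fitted. Deactivation time constant came from single-exponential fits of the −120 mV tail after +50 mV; two-tailed t test.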

[3] = target: T4, wild-type CNBHD from mEAG1 (Mus musculus, UniProt Q60603); assay: Fisetin fluorescence anisotropy binding assay, wild-type CNBHD; details: Kd (apparent affinity), 5 µM fisetin, fit with Eq. 7
T4 sequence (Q60603 552-724): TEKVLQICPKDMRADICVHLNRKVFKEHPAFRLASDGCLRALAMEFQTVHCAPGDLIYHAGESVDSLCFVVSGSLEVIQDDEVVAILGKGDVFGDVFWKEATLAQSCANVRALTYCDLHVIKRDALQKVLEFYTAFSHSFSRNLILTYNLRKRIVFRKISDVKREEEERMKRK

## O=c1c(O)c(-c2ccc(O)c(O)c2)oc2cc(O)ccc12 [Fisetin, 2-(3,4-dihydroxyphenyl)-3,7-dihydroxychromen-4-one]
[1]
  solubility: ≤ 150 µM
mEAG1 channel
  Hill coefficient, deactivation time constant versus fisetin plot: 1.2
  Hill coefficient, ΔV1/2 versus fisetin plot: 2.2
mEAG1 channel; concentrations of 100 µM and higher
  effect on mEAG1 currents at high concentration: inhibited mEAG1 currents
mEAG1 channel; with 30 µM fisetin, at −120 mV after step to +50 mV, 4.5 ± 0.8 ms without, n = 6
  time constant of deactivation: 7.2 ± 1.0 ms
mEAG1 channel; with 30 µM fisetin, tail current at −120 mV after step to 50 mV, 5.3 ms before
  time constant of deactivation (single tail current of Fig. 3 C): 13.9 ms
mEAG1 channel; with 30 µM fisetin, −41.9 ± 4.1 mV without, n = 6
  V1/2 of the conductance–voltage relationship: −55.4 ± 3.7 mV
[2]
  decrease of peak fluorescence intensity of the C-linker/CNBHD at 341 nm: 27%
mEAG1 Y699A channels; 30 µM fisetin
  potentiation of mEAG1 Y699A channels: did not potentiate
mEAG1 Y699A channels; with 30 µM fisetin, at −120 mV, 5.0 ± 0.4 ms without, n = 10, P = 0.06
  time constant of deactivation: 6.4 ± 0.6 ms
mEAG1 Y699A channels; with 30 µM fisetin, −54.9 ± 3.5 mV without, n = 10, P = 0.65
  V1/2 of the conductance–voltage relationship: −57.2 ± 3.6 mV
[3]
  Kd: 111 µM and ≥ 111 µM
